Source: ChEMBL document CHEMBL4402601, “Discovery of a Silicon-Containing Pan-Genotype Hepatitis C Virus NS5A Inhibitor” (J Med Chem, 2020)

Experiments:
Hepatitis C virus [1] = assay: Antiviral activity against Hepatitis C virus subtype 3a subgenomic replicon expressing NS5A infected in human HuH7 cells assessed as reduction in viral replication incubated for 3 days by luciferase reporter gene assay; format: functional, organism-based, Hepacivirus hominis; details: Huh-7, 72 h
In short: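 HCV replicon cell assay; inhibition of replication read as decrease in luciferase signal. Percent inhibition computed at each compound concentration; EC50 (pM) from nonlinear regression fit to a 4-parameter logistic equation. Values are means of triplicate wells, with each experiment run at least twice.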

Hepatitis C virus [2] = assay: Antiviral activity against Hepatitis C virus subtype 4a subgenomic replicon expressing NS5A infected in human HuH7 cells assessed as reduction in viral replication incubated for 3 days by luciferase reporter gene assay; format: functional, organism-based, Hepacivirus hominis; details: Huh-7, 72 h
Hepatitis C virus [3] = assay: Antiviral activity against Hepatitis C virus subtype 1a H77 subgenomic replicon expressing NS5A M28T mutant infected in human HuH7 cells assessed as reduction in viral replication incubated for 3 days by luciferase reporter gene assay; format: functional, organism-based, Hepacivirus hominis; details: subtype 1a H77, Huh-7, 72 h
In short: (§1)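 NS5A resistance-associated variants introduced into GT1a-H77 or GT1b-Con1 replicons. In transient assays, each variant replicon was electroporated into a Huh-7-derived cell line. Inhibition measured as drop in luciferase signal. Percent inhibition computed per concentration; EC50 from 4-parameter logistic nonlinear fit. Fold resistance is variant EC50 relative to the matching reference replicon.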

Hepatitis C virus [4] = assay: Antiviral activity against Hepatitis C virus subtype 1a H77 subgenomic replicon expressing NS5A Q30E mutant infected in human HuH7 cells assessed as reduction in viral replication incubated for 3 days by luciferase reporter gene assay; format: functional, organism-based, Hepacivirus hominis; details: subtype 1a H77, Huh-7, 72 h; in short: as §1
Hepatitis C virus [5] = assay: Antiviral activity against Hepatitis C virus subtype 1b Con1 replicon expressing NS5A P32L mutant infected in human HuH7 cells assessed as reduction in viral replication incubated for 3 days by luciferase reporter gene assay; format: functional, organism-based, Hepacivirus hominis; details: subtype 1b Con1, Huh-7, 72 h; in short: as §1
Hepatitis C virus [6] = assay: Resistance index, ratio of EC50 for Hepatitis C virus subtype 1a H77 subgenomic replicon expressing NS5A L31M mutant infected in human HuH7 cells to EC50 for Hepatitis C virus subtype 1a H77 subgenomic replicon expressing NS5A infected in human HuH7 cells; format: functional, Hepacivirus hominis; in short: as §1
Hepatitis C virus [7] = assay: Resistance index, ratio of EC50 for Hepatitis C virus subtype 1a H77 subgenomic replicon expressing NS5A L31V mutant infected in human HuH7 cells to EC50 for Hepatitis C virus subtype 1a H77 subgenomic replicon expressing NS5A infected in human HuH7 cells; format: functional, Hepacivirus hominis
Hepatitis C virus [8] = assay: Resistance index, ratio of EC50 for Hepatitis C virus subtype 1a H77 subgenomic replicon expressing NS5A Q30K mutant infected in human HuH7 cells to EC50 for Hepatitis C virus subtype 1a H77 subgenomic replicon expressing NS5A infected in human HuH7 cells; format: functional, Hepacivirus hominis
Hepatitis C virus [9] = assay: Resistance index, ratio of EC50 for Hepatitis C virus subtype 1a H77 subgenomic replicon expressing NS5A Y93C mutant infected in human HuH7 cells to EC50 for Hepatitis C virus subtype 1a H77 subgenomic replicon expressing NS5A infected in human HuH7 cells; format: functional, Hepacivirus hominis
Hepatitis C virus [10] = assay: Resistance index, ratio of EC50 for Hepatitis C virus subtype 1a H77 subgenomic replicon expressing NS5A Y93N mutant infected in human HuH7 cells to EC50 for Hepatitis C virus subtype 1a H77 subgenomic replicon expressing NS5A infected in human HuH7 cells; format: functional, Hepacivirus hominis
Hepatitis C virus [11] = assay: Resistance index, ratio of EC50 for Hepatitis C virus subtype 1b Con1 subgenomic replicon expressing NS5A Y93H mutant infected in human HuH7 cells to EC50 for Hepatitis C virus subtype 1b Con1 subgenomic replicon expressing NS5A infected in human HuH7 cells; format: functional, Hepacivirus hominis
Hepatitis C virus [12] = assay: Resistance index, ratio of EC50 for Hepatitis C virus subtype 1b Con1 subgenomic replicon expressing NS5A L31W mutant infected in human HuH7 cells to EC50 for Hepatitis C virus subtype 1b Con1 subgenomic replicon expressing NS5A infected in human HuH7 cells; format: functional, Hepacivirus hominis
Hepatitis C virus [13] = assay: Resistance index, ratio of EC50 for Hepatitis C virus subtype 1b Con1 subgenomic replicon expressing NS5A P32L mutant infected in human HuH7 cells to EC50 for Hepatitis C virus subtype 1b Con1 subgenomic replicon expressing NS5A infected in human HuH7 cells; format: functional, Hepacivirus hominis
[14] = Metabolic stability in rat liver microsomes assessed as compound remaining at 1 uM incubated for 60 mins by UPLC-MS/MS analysis; format: ADME, Microsome; details: read-out: Stability
In short: (§2)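 Pooled mouse, rat or human liver microsomes (0.5 mg/mL) with 1 μM compound, 1 mM NADPH, 5 mM MgCl₂ and 100 mM potassium phosphate pH 7.4. Pre-incubated 5 min at 37 °C, started with NADPH, then run 60 min at 37 °C. Quenched with ice-cold acetonitrile containing internal standard; parent remaining measured by UPLC-MS/MS.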

[15] = Metabolic stability in human liver microsomes assessed as compound remaining at 1 uM incubated for 60 mins by UPLC-MS/MS analysis; format: ADME, Microsome; details: read-out: Stability; in short: as §2
[16] = Half life in mouse at 10 mg/kg, po by UPLC-MS/MS analysis; format: ADME, organism-based; details: in vivo
In short: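 Overnight-fasted mice given a single 10 mg/kg oral dose in 2:2:96 (v/v) alcohol : Tween 80 : glucose injection. Plasma levels by UPLC-MS/MS. Bioavailability derived against a 2 mg/kg iv arm using the same formulation diluted 2.5 times with 10% glucose injection.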

[17] = Half life in dog at 5 mg/kg, po by UPLC-MS/MS analysis; format: ADME, organism-based, Canis lupus familiaris; details: in vivo
[18] = Tmax in dog at 5 mg/kg, po by UPLC-MS/MS analysis; format: ADME, organism-based, Canis lupus familiaris; details: in vivo
[19] = Drug distribution in rat plasma at 10 mg/kg, po incubated for 0.5 hrs by UPLC-MS/MS analysis; format: ADME, organism-based
In short: (§3)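 Oral dosing in mice and rats; compound measured in plasma and liver by UPLC-MS/MS at each time point, n = 3 (mean ± SD). LPR is mean liver concentration divided by mean plasma concentration.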

[20] = Drug distribution in rat plasma at 10 mg/kg, po incubated for 8 hrs by UPLC-MS/MS analysis; format: ADME, organism-based; in short: as §3
[21] = Drug distribution in rat liver at 10 mg/kg, po incubated for 0.5 hrs by UPLC-MS/MS analysis; format: ADME, organism-based; details: read-out: Drug uptake; in short: as §3
[22] = Ratio of drug distribution in mouse liver to drug distribution in mouse plasma measured after 3 hrs by UPLC-MS/MS analysis; format: ADME, cell-free; in short: as §3
[23] = Ratio of drug distribution in rat liver to drug distribution in rat plasma measured after 0.5 hrs by UPLC-MS/MS analysis; format: ADME, cell-free; in short: as §3
[24] = Ratio of drug distribution in rat liver to drug distribution in rat plasma measured after 3 hrs by UPLC-MS/MS analysis; format: ADME, cell-free; in short: as §3
[25] = Cytotoxicity against human HuH7 cells assessed as reduction in cell viability incubated for 3 days by luciferase reporter gene assay; format: cell-based, Huh-7
[26] = Toxicity in mouse assessed as abnormality on organs at 300 mg/kg, po administered for 14 days and measured on day 14; format: organism-based; details: in vivo, 336 h
In short: (§4)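 Mice randomised after acclimation into two groups of 5 males and 5 females. Compound at 300 mg/kg or vehicle alone given once daily by oral gavage for 14 days. Clinical signs observed daily. Body weight and food intake recorded on day 1, then twice weekly. Animals killed after the 14th dose.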

[27] = Toxicity in mouse assessed as increase in cholesterol level at 300 mg/kg, po administered for 14 days and measured on day 14; format: organism-based; details: in vivo, 336 h; in short: as §4

Structure (SMILES): COC(=O)N[C@H](C(=O)N1CCC[C@H]1C(=O)Nc1ccc([C@@H]2CC[C@@H](c3ccc(NC(=O)[C@@H]4CCCN4C(=O)[C@@H](NC(=O)OC)[C@@H](C)OC)cc3)N2c2cc(F)c(N3CC[Si](C)(C)CC3)c(F)c2)cc1)[C@@H](C)OC
- EC50 (Hepatitis C virus [1]): 0.003 nM
- EC50 (Hepatitis C virus [2]): 0.00033 nM
- EC50 (Hepatitis C virus [3]): 0.00237 nM
- EC50 (Hepatitis C virus [4]): 0.216 nM
- EC50 (Hepatitis C virus [5]): 0.00164 nM
- Ratio EC50 (Hepatitis C virus [6]): 9.9
- Ratio EC50 (Hepatitis C virus [7]): 23
- Ratio EC50 (Hepatitis C virus [8]): 30.5
- Ratio EC50 (Hepatitis C virus [9]): >203
- Ratio EC50 (Hepatitis C virus [10]): >203
- Ratio EC50 (Hepatitis C virus [11]): 12.2
- Ratio EC50 (Hepatitis C virus [12]): 11.4
- Ratio EC50 (Hepatitis C virus [13]): 1
- remaining at 1 h, 1 µM [14]: 76.3%
- remaining at 1 h, 1 µM [15]: 80.9%
- half-life [16]: 8 h
- half-life [17]: 21.2 h
- Tmax [18]: 5.3 h
- concentration at 0.5 h [19]: 40.9 ng/mL
- concentration at 8 h [20]: 16.4 ng/mL
- concentration at 0.5 h [21]: 359 ng/g
- Kp at 3 h [22]: 24.6
- Kp at 0.5 h [23]: 2.7
- Kp at 3 h [24]: 5.2
- CC50 at 72 h [25]: > 50000 nM
- Activity [26]: Non-Toxic
- Activity [27]: Non-Toxic
